The nature of series [1]: Dissociation constant (pKa). Type of series: physicochemical.
In series [2] the test system is Escherichia coli. Kind of series: Generation rate constant […] obtained from the inhibition of growth of Escherichia coli cells. Type of series: organism-based.
The subject of series [3] is Escherichia coli. Briefly: Evaluated for the concentration required for a 50% inhibition of N-acetyl-L-[14C] phenylalanylpuromycin formation. Type of series: functional. A digest of the protocol: (§1)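 Cell-free puromycin reaction with E. coli MRE-600 70S ribosomes (NH4Cl-washed, 4.0 A260 units) in 0.1 mL containing 0.05 M Tris-HCl pH 7.4, 0.1 M NH4Cl, 0.01 M MgCl2, 10 μg poly(U), 0.20 A260 unit N-Ac-[14C]Phe-tRNA, puromycin and inhibitor. Incubated at 37 °C for 30 min. Product extracted into ethyl acetate and counted by scintillation. Single-point inhibition was read at 8×10^-4 M.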

Series [4] in a line: Evaluated for the inhibition constant determined from the Dixon and slope vs. inhibitor concentration plots. Type of series: functional, Escherichia coli. In a few lines:
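Ki values came from the E. coli MRE-600 70S ribosome puromycin reaction, using poly(U), N-Ac-[14C]Phe-tRNA and puromycin in Tris-HCl pH 7.4 with NH4Cl and MgCl2, at 37 °C for 30 min. Inhibitor concentration was varied. Ethyl acetate-extracted product was counted by scintillation. Ki was derived from Dixon plots built by linear regression and from slope versus inhibitor concentration plots.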

Series [5] relates to Escherichia coli. Kind of series: Evaluated for percent inhibition against N-acetyl-L-[14C] phenylalanylpuromycin formation at 8e-4M. Type of series: functional. A digest of the protocol: as §1

On to `O=C(NC(CO)C(O)c1ccc([N+](=O)[O-])cc1)C(Cl)(Cl)Cl` (configuration not stated), for which the pKa (usually the pH at which an ionisable group is half protonated) in series [1] worked out at 0.65. In addition, the Log k in the series with Escherichia coli [2] was found to be 0.75. Besides, in the series on Escherichia coli [3], the ID50 came to 250 µM. Also, in series [4], the affinity corresponds to a Ki of 3 µM.

`CCCC(=O)NC(CO)C(O)c1ccc([N+](=O)[O-])cc1` (configuration not stated) came in with a pKa in series [1] of 4.82. Moreover, the Log k in the series on Escherichia coli [2] is listed as 0.71. For the same molecule, the inhibition (in general, the drop in the measured response relative to a control, in per cent) in the series on Escherichia coli [5] stood at 34%.

In series [1], `O=C(CO)NC(CO)C(O)c1ccc([N+](=O)[O-])cc1` (configuration not stated) yielded a pKa of 3.83. The molecule also showed an inhibition in the series with Escherichia coli [5] of 10%.

As for `O=C(NC(CO)C(O)c1ccc([N+](=O)[O-])cc1)C1CC1` (configuration not stated), the pKa in series [1] turned out to be 4.83. For the same molecule, in the series with Escherichia coli [5], the inhibition worked out at 20%.

With `O=CNC(CO)C(O)c1ccc([N+](=O)[O-])cc1` (configuration not stated), in series [1], the pKa was 3.77. This molecule also yielded an inhibition in the series on Escherichia coli [5] of 10%.

In series [1], `CCC(=O)NC(CO)C(O)c1ccc([N+](=O)[O-])cc1` (configuration not stated) returned a pKa of 4.88. Further, the inhibition with Escherichia coli [5] amounted to 39%.

On to `N#CCC(=O)NC(CO)C(O)c1ccc([N+](=O)[O-])cc1` (configuration not stated), for which the pKa in series [1] was 2.43. Moreover, the Log k in the series with Escherichia coli [2] is given as 0.14. This molecule had an ID50 in the series with Escherichia coli [3] of 350 µM. Besides, affinity in series [4] was put at a Ki of 1.7 µM.

`O=C(NC(CO)C(O)c1ccc([N+](=O)[O-])cc1)C1CCC1` (configuration not stated): the pKa in series [1] was determined as 4.79. The inhibition in the series with Escherichia coli [5] is 10%.

In turn, `[N-]=[N+]=NCC(=O)NC(CO)C(O)c1ccc([N+](=O)[O-])cc1` (configuration not stated) returned a pKa in series [1] of 3.03. In the series on Escherichia coli [5], the inhibition worked out at 60%. Moreover, the affinity in series [4], expressed as Ki, was 22 µM.

The molecule `O=[N+]([O-])c1ccc(C(O)C(CO)NP(=O)(O)CCl)cc1` (configuration not stated) had a pKa in series [1] of 1.4. In the series with Escherichia coli [5], this molecule registered an inhibition of 10%.

Regarding `O=C(NC(CO)C(O)c1ccc([N+](=O)[O-])cc1)C(Br)Br` (configuration not stated), the Log k in the series with Escherichia coli [2] was determined as 1.84. In the series on Escherichia coli [3], this molecule yielded an ID50 of 70 µM. The Ki (as a rule, the equilibrium dissociation constant of an inhibitor or competing ligand from its target) in series [4] is 1 µM.

In the case of `CS(=O)(=O)NC(CO)C(O)c1ccc([N+](=O)[O-])cc1` (configuration not stated), the pKa in series [1] is -0.6. This molecule yielded an ID50 with Escherichia coli [3] of 200 µM. The same molecule returned an inhibition constant (Ki) in series [4] of 1.1 µM.

As to `O=C(NC(CO)C(O)c1ccc([N+](=O)[O-])cc1)c1ccco1` (configuration not stated), the pKa in series [1] was found to be 3.12. This molecule also gave an inhibition in the series on Escherichia coli [5] of 10%.

In series [1], `O=C(CCl)NC(CO)C(O)c1ccc([N+](=O)[O-])cc1` (configuration not stated) returned a pKa of 2.86. For the same molecule, the Log k in the series on Escherichia coli [2] was determined as 1.71. Moreover, the ID50 with Escherichia coli [3] came out at 500 µM. This molecule also yielded a Ki in series [4] of 27 µM.

Molecule `CC(=O)NC(CO)C(O)c1ccc([N+](=O)[O-])cc1` (configuration not stated) gave a pKa in series [1] of 4.76. The molecule also yielded a Log k in the series with Escherichia coli [2] of 0.48. This molecule had an inhibition with Escherichia coli [5] of 34%.

Turning to `O=C(N[C@H](CO)[C@H](O)c1ccc([N+](=O)[O-])cc1)C(Cl)Cl` [CHLORAMPHENICOL], the pKa in series [1] turned out to be 1.29. Moreover, the ID50 with Escherichia coli [3] amounted to 30 µM. This molecule also came in with a Ki in series [4] of 1.6 µM.

In series [1], `O=C(CF)NC(CO)C(O)c1ccc([N+](=O)[O-])cc1` (configuration not stated) had a pKa of 2.66. For the same molecule, the Log k in the series on Escherichia coli [2] was 1.16. The inhibition with Escherichia coli [5] turned out to be 27%.

(Values after ChEMBL document CHEMBL1121569, “Analogues of chloramphenicol: circular dichroism spectra, inhibition of ribosomal peptidyltransferase, and possible mechanism of action” (J Med Chem, 1980).)
